NR2E3 ag-1 = activates human photoreceptor nuclear receptor NR2E3. actives 0.12% (n = 320,000). GST-NR2E3/biotin-RetCOR TR-FRET, 1536-well. inhibition of corepressor binding, % at 4.78 µM. Q9Y5X4;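 active means percent inhibition above the cutoff of mean plus 3 SD of all tested compounds, set per screening campaign, cut at about 20% in these data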;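 further: 0% = DMSO wells and 100% = biotin wells as full block of FRET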
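Format: 1536-well format; test system: GST-NR2E3 and biotin-RetCOR proteins; read-out basis: percent inhibition of TR-FRET ratio; timing: 5 h incubation at 4 °C; detection: time-resolved FRET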
COUP-TFII inh = NR2F2 (human) inhibition, primary screen | actives 0.7% (n = 370,000) | HEK293T NGFI-A luciferase reporter, luminescence | inhibition, % at 8.6 µM;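 active means inhibition above a per-plate cutoff, mean inhibition of test wells between control levels plus 3 SD, cut at about 38% in these data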;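 further: cells cotransfected with COUP-TFII expression vector driving the NGFI-A reporter; 0% = median of COUP-TF2 test wells and 100% = reporter-only cells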
Target sequence (P24468 whole entry, looked up): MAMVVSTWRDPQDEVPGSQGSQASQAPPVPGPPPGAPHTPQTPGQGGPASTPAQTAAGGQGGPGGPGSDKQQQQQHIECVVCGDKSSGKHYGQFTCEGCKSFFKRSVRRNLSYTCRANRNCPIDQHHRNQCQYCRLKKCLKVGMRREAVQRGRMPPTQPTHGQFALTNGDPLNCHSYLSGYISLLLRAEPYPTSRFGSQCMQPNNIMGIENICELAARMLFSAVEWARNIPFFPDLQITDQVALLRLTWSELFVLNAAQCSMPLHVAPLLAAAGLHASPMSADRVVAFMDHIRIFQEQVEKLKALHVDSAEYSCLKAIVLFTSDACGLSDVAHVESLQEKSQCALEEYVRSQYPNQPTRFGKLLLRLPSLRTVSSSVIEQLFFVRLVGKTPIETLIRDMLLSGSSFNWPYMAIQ
GalR3 antag = antagonists of human GalR3. O60755. HEK293 GalR3-CNG cAMP membrane potential fluorescence; galR3 body fused to GalR1 C-terminus. inhibition, % at 3 µM. actives 0.44% (n = 360,000). AID 651719;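 active means inhibition above the screen-wide average plus 3 SD, cut at about 13% in these data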;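 further: forskolin and galanin both at EC90 stimulate the cells; cAMP rise reported by CNG channel membrane potential dye signal; 0% = forskolin plus galanin with DMSO and 100% = forskolin alone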
SMARCA2 activ = SMARCA2 function activation, primary screen. MG213 cells, MMTV-luciferase reporter, dexamethasone, overnight. activation, % at 9.1 µM. actives 1% (n = 370,000). AID 652017; in the data active means activation above about 7.8%;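 further: 0% = vehicle wells and 100% = reference activator wells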
NR2E3 ag-2 = agonists of human NR2E3 nuclear receptor; Q9Y5X4; CHO-S Gal4-NCOR/VP16-NR2E3 two-hybrid, luciferase; inhibition of corepressor binding, % at 3.98 µM; actives 0.35% (n = 360,000);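 active means inhibition above the mean of all tested compounds plus 3 SD, cut at about 70% in these data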;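 further: 0% = DMSO with NR2E3 transfected cells and 100% = cells lacking NR2E3 construct; higher means lower luciferase signal from less NR2E3 corepressor binding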
SMARCA2 act conf = SMARCA2 activation, confirmation screen. shares compounds with SMARCA2 activ. MG213 cells, MMTV-luciferase with dexamethasone, luminescence, overnight; MG213 cells expressing E1A, Rb sequestered; DMSO wells 0%, reference activator 100%. activation, % at 9.1 µM. actives 30% (n = 3,500). AID 652260;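 active means activation above its plate's cutoff, the mean activation of tested wells plus 3 SD, cut at about 7.9% in these data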
VP16 Luc act = counter-screen for SMARCA2 activators: GAL4-VP16 luciferase reporter activation. shares compounds with SMARCA2 activ. HEK293 GAL4-VP16 pG5luc reporter, luciferase luminescence; scaled: DMSO wells 0%, SAHA wells 100%. activation, % at 9.1 µM. actives 41% (n = 3,500). AID 686939;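 active means activation above the solvent-only control well mean plus 3 SD, averaged across control plates, cut at about 5.2% in these data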
The depositor's hits bear a star; nt = no result shown. Only some compounds are listed: those with a hit (about 2.2% of all), similar ones and a draw of the others.

SMILES	NR2E3 ag-1	COUP-TFII inh	GalR3 antag	SMARCA2 activ	NR2E3 ag-2	SMARCA2 act conf	VP16 Luc act
Cc1[nH]c2ccccc2c1/C=N/Nc1nc2ccccc2[nH]1	-6	0	-3	21*	-7	9.2*	5
COc1ccc(-c2cc3c(nn2)-c2ccccc2C3=O)cc1	5	-16	-7	11*	-161	8.7*	5.2*
O=C(Nc1cc(Cl)ccc1Oc1ccccc1)c1ccccc1F	0	-9	0	8.9*	-2	-4	1
Cc1ccc2nc(-c3ccc(SCC(=O)Nc4ccc5c(c4)OCCO5)nc3)[nH]c2c1	-1	-50	-12	9.8*	-27	3	19*
C=CCN(C(=O)[C@@H](C1CC1)[C@@H](O)c1ccc2ccccc2c1)c1ccccc1	nt	0	nt	-3	nt	nt	nt
Cn1c(CCC(=O)O)nc2cc(S(=O)(=O)N3CCCCC3)ccc21	3	-5	-4	11*	-13	0	0
O=C(NC1CCCC1)C1C(c2ccc(C(F)(F)F)cc2)=Nc2ccccc2N1C(=O)c1ccccc1 (stereo not drawn)	nt	-31	-8	13*	nt	4	5.8*
Cc1csc2c(N3CCN(C(=O)NC(C)(C)C)CC3)ncnc12	0	12	-1	-3	8	nt	nt
Cc1ccc(-c2nc(-c3cccnc3)no2)c(C)c1	3	-34	-2	9.2*	-121	19*	13*
COC(=O)C[C@@H]1CC[C@H]2[C@@H](COc3ccc(NC(=O)c4ccc(Cl)cc4)cc3C(=O)N2C)O1	nt	-5	nt	-6	nt	nt	nt
O=C1NC(c2ccccc2Br)=N/C1=C\c1ccco1	2	-20	-4	14*	-4	9.6*	7.3*
Fc1ccccc1COc1cccc(/C=N/n2cnnc2)c1	-2	7	-4	-1	-52	nt	nt
COc1ccc2nc3cc(Cl)ccc3c(C#N)c2c1	1	2	0	6	-25	nt	nt
O=C(CSc1cccc[n+]1[O-])N1CCCCCC1	-1	-2	1	0	-7	nt	nt
CNC(=S)Nc1sc2c(c1C(=O)OC)CCC2	4	-7	-6	9.1*	-13	0	0
COc1cccc(OC)c1NC(=O)OC1CCC12CCC(c1ccccc1)CC2 (stereo not drawn)	nt	-5	nt	nt	nt	nt	nt
CNC(=O)[C@@H]1CC=C[C@@H]2CCN(c3ccccc3)C(=O)[C@@H]21	nt	-13	nt	nt	nt	nt	nt
CC(C)(C)OC(=O)/C=C/[C@@H](CCCCl)Sc1ccc(C(C)(C)C)cc1	nt	-5	nt	-5	nt	nt	nt
O=C(c1cc2ccccc2oc1=O)N1CCOCC1	4	-28	-7	8.0*	-36	15*	4
CCOC(=O)C1CCN(C(=O)CCS(=O)(=O)c2ccc3c(c2)CCN3C(=O)CC)CC1	1	-9	0	-1	20	nt	nt
COC(=O)C1=C(C(=O)OC)[C@]2([C@@H]3CCCCN[C@@H](Cc4ccccc4)C(=O)N3Cc3ccccc3)C=C[C@H]1O2	nt	19	-10	0	16	nt	nt
CCOC(=O)C1(C(=O)OCC)Cc2c([nH]c3ccccc23)[C@]2(N1)C(=O)N(C)c1ccc(Br)cc12	nt	1	nt	-4	nt	nt	nt
Cc1ccc(NC(=O)C2CCCN(c3ncccn3)C2)cc1C (stereo not drawn)	-4	0	-9	15*	-25	7	7.0*
CCCCCOc1ccc(C(=O)N(Cc2ccco2)C2CCS(=O)(=O)C2)cc1 (stereo not drawn)	4	-11	-3	8.9*	-9	-3	0
COc1ccc(C(=O)N/N=C(/C)c2cccc(NC(=O)C(F)(F)F)c2)cc1	5	-17	0	14*	-53	8	7.0*
SMILES	NR2E3 ag-1	COUP-TFII inh	GalR3 antag	SMARCA2 activ	NR2E3 ag-2	SMARCA2 act conf	VP16 Luc act
Cc1ccccc1NC(=O)COC(=O)c1ccc(S(C)(=O)=O)c([N+](=O)[O-])c1	5	-3	-7	16*	8	3	3
COc1ccc(-c2cc(C#N)nc(Oc3ccc(Cl)cc3)n2)cc1	2	9	-5	-3	3	nt	nt
CCOC(=O)c1c(C)[nH]c(C(=O)COC(=O)c2ccco2)c1C	nt	-18	-3	10*	7	7	0
O=C(Nc1ccc(Br)cn1)c1cccc(C(=O)Nc2ccc(Br)cn2)c1	1	-9	-9	-1	-86	nt	nt
O=C(COc1ccccc1/C=C\c1[nH]c(=O)[nH]c(=O)c1[N+](=O)[O-])Nc1ccccc1	4	-10	-4	11*	-4	13*	2
Nc1ncnc2c1ncn2C1OC(CO)C(O)C1O (stereo not drawn)	4	-26	-13	8.6*	-8	5	0
Cc1cccc(-c2cccc3c4c([nH]c23)[C@@H]2C[C@H](N(C)C(=O)NC3CCCCC3)[C@H]([C@H](C)O)C(=O)N2CC4)c1	nt	25	nt	-6	nt	nt	nt
CN(CC(=O)Nc1ccccc1Br)C(=O)c1ccc(-c2ccc(Cl)cc2)o1	1	9	0	8.9*	-13	-2	2
O=C(Nc1ccccc1)c1cc2ccccc2o1	-3	-37	-6	13*	-103	4	5
Cc1cc(NC(=O)c2ccco2)ccc1NC(=O)c1ccco1	nt	-13	-7	9.7*	-34	-1	1
CSc1nc2ccc(S(=O)(=O)N3CCCCC3)cc2s1	0	14	1	1	-1	nt	nt
COc1ccc(CN2C(=O)CCCC2(C)c2nnnn2-c2c(C)cccc2C)cc1OC (stereo not drawn)	nt	-12	nt	1	nt	nt	nt
CNc1nnc(-c2cc3cc(Cl)ccc3oc2=O)s1	4	-20	0	9.7*	-71	10*	11*
COc1ccc(S(=O)(=O)N2CCOCC2)cc1NC(=O)CCCSc1ccccc1	nt	8	-6	9.3*	-20	-2	2
O=c1c2c(nc3cc(-c4ccc(F)cc4)[nH]n13)CCC2	2	-35	-9	12*	-120	13*	12*
C=CCn1c(SCC(=O)Nc2ccccc2-c2ccccc2)nnc1-c1ccc(Cl)cc1	nt	0	nt	-7	nt	nt	nt
Cc1ccc2c(c1)N(CCCC(=O)NCc1cccs1)C(=O)CO2	nt	4	nt	-2	nt	nt	nt
COc1ccc(CCNC(=O)c2cc3ccccn3n2)cc1	nt	-21	nt	6	nt	nt	nt
CC(C)NC(=O)CN1C(=O)c2ccccc2S1(=O)=O	3	-12	0	-2	3	nt	nt
C/C(C=NNC(=O)CSc1nnc(-c2ccc(Cl)cc2)n1-c1ccccc1)=C\c1ccccc1	nt	-6	nt	-6	nt	nt	nt
Cc1cc(NC(=O)c2ccc(NS(=O)(=O)c3ccc(F)cc3)cc2)no1	nt	-7	nt	-4	nt	nt	nt

High-throughput results: PubChem, The Scripps Research Institute Molecular Screening Center
